The values below come from paper PMC9826232 (Chemmedchem, 2022).

Structures are written as SMILES.

The target of one data set is K‐Ras(G12D) (Homo sapiens, UniProt P01116, G12D). Nature of the data set: Nucleotide exchange assay. The format is biochemical. In short, it runs like this:
(§1)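 SOS1 (final 30.2 nM for G12D, 4.6 nM for wild type) and GTP (1 μM final) follow. Incubated overnight at room temperature, then GDP detection reagent for 1 h. Luminescence read; IC50 from sigmoidal curves.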

In another data set the target is (GDP)K‐Ras4B (Homo sapiens, UniProt P01116). Nature of the data set: MST. The format is binding.
Another data set deals with K‐Ras4B (Homo sapiens, UniProt P01116). Nature of the data set: NMR titration experiments. The format is binding. The essentials: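 GDP-bound K-Ras4B was titrated with test compound and followed by NMR chemical shift perturbation; KD derived from the titration.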
Another data set concerns the target (GTP)K‐Ras4B (Homo sapiens, UniProt P01116). The data set is described as follows: MST. The format is binding.
The next data set relates to NCI‐H441 (G12 V). The data set is described as follows: CellTiter-Glo cell viability assay, NCI-H441. The format is cell-based. To be noted: Homo sapiens, NCI-H441, 72 h, read-out: Cellular activity IC50, NCI‐H441 (G12 V). The essentials:
(§2)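 Cells seeded, then held 24 h at 37 °C/5 % CO2 before test compound in DMSO was added at various concentrations. Plates were incubated a further 72 h at 37 °C, 5 % CO2, humidified. Controls were DMSO vehicle and 10 μM staurosporine. CellTiter-Glo reagent was added at equal volume to the medium, then 2 min shaking and 10 min at room temperature before luminescence (ATP) reading. IC50 from dose-response fit; plates accepted only if Z' ≥0.5, from 16 control values each.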
Background: ATP-based viability assays read luminescence as a measure of living cells.

In the next data set the test system is A549 (G12S). Nature of the data set: CellTiter-Glo cell viability assay, A549. The format is cell-based. The settings on record: Homo sapiens, A549, 72 h, read-out: Cellular activity IC50, A549 (G12S). The essentials: as §2
For another data set, the system named is HCT15 (G13D). The data set is described as follows: CellTiter-Glo cell viability assay, HCT15. The format is cell-based. The settings on record: Homo sapiens, HCT-15, 72 h, read-out: Cellular activity IC50, HCT15 (G13D). The essentials:
as §2

For a further data set, the system named is H358 (G12 C). The data set is described as follows: CellTiter-Glo cell viability assay, H358. It is filed as cell-based. The settings on record: Homo sapiens, NCI-H358, 72 h, read-out: Cellular activity IC50, H358 (G12 C). The essentials: as §2
Data set [1] can be described thus: Control assay for nucleotide exchange assay. The settings on record: 3 mM compound; percent of control.
Another data set has as its target K‐Ras wild type protein (Homo sapiens, UniProt P01116). Nature of the data set: Nucleotide exchange assay. It is filed as biochemical. The essentials: as §1
Another data set relates to SNU‐1 (G12D). The data set is described as follows: CellTiter-Glo cell viability assay, SNU-1. The format is cell-based. To be noted: Homo sapiens, SNU1, 72 h, read-out: Cellular activity IC50, SNU‐1 (G12D). In short, it runs like this:
as §2

For data set [2] the following is noted: cited from earlier work.
Data set [3] is described as follows: Stability in human plasma solution. To be noted: over 24 h. It is filed as in vitro ADME.
In another data set the test system is tAkt in SNU‐1 cells. Nature of the data set: HTRF assay, tAkt in SNU-1. It is filed as cell-based. To be noted: Homo sapiens, SNU1, read-out: tAkt IC50. The essentials: (§3)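 Test compound was given as a 3-fold 8-point series, top 330 μM final, 1 % DMSO, for 1 h. EGF at 3 nM final was then added for 15 min. Cells were lysed 30 min at room temperature. TR-FRET antibody detection followed after 20 h at room temperature; read-out gave IC50.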
On the technique in general: Time-resolved FRET reads energy transfer from a long-lived donor to a nearby acceptor.

The nature of data set [4]: Stability in cell culture medium. It is filed as in vitro ADME. The settings on record: 24 h.
Another data set deals with pAkt in SNU‐1 cells. The data set is described as follows: HTRF assay of downstream phosphorylation, pAkt in SNU-1. It is filed as cell-based. The settings on record: Homo sapiens, SNU1, read-out: pAkt IC50. In short, it runs like this: as §3
A further data set has as its system pErk in A375 cells. The data set is described as follows: HTRF assay of downstream phosphorylation, pErk in A375. The format is cell-based. To be noted: Homo sapiens, A-375, read-out: pErk IC50.
The test system of a further data set is pErk in SNU‐1 cells. Nature of the data set: HTRF assay of downstream phosphorylation, pErk in SNU-1. It is filed as cell-based. The settings on record: Homo sapiens, SNU1, read-out: pErk IC50. The essentials: as §3
A further data set relates to tAkt in A375 cells. Nature of the data set: HTRF assay, tAkt in A375. It is filed as cell-based. The settings on record: Homo sapiens, A-375, read-out: tAkt IC50.
A further data set has as its system pAkt in A375 cells. The data set is described as follows: HTRF assay of downstream phosphorylation, pAkt in A375. The settings on record: Homo sapiens, A-375, read-out: pAkt IC50. It is filed as cell-based.
The test system of the next data set is tErk in A375 cells. The data set is described as follows: HTRF assay, tErk in A375. The format is cell-based. The settings on record: Homo sapiens, A-375, read-out: tErk IC50.
The subject of another data set is tErk in SNU‐1 cells. The data set is described as follows: HTRF assay, tErk in SNU-1. The format is cell-based. To be noted: Homo sapiens, SNU1, read-out: tErk IC50. In short, it runs like this: as §3

Sequence of K‐Ras wild type protein (P01116 1-188 isoform P01116-2): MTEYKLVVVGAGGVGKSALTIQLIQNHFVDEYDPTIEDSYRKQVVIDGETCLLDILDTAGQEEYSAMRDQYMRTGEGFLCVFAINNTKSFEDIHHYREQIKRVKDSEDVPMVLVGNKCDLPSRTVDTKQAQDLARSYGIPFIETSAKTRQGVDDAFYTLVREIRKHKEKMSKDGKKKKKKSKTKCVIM
Sequence of K‐Ras(G12D) (P01116 1-188 isoform P01116-2 G12D): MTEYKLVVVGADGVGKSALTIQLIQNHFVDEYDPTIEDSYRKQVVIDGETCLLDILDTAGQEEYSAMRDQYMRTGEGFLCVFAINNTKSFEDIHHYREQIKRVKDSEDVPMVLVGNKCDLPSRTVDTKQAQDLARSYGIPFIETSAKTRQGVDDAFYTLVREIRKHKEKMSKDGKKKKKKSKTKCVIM
Sequence of K‐Ras4B (P01116 1-188 isoform P01116-2): as the sequence (P01116 1-188 isoform P01116-2) above
Sequence of (GTP)K‐Ras4B (P01116 1-188 isoform P01116-2): as above
Sequence of (GDP)K‐Ras4B (P01116 1-188 isoform P01116-2): as above

Broadly, the IC50 is the midpoint of a concentration-inhibition curve. As a reminder, the Kd is the free concentration of one partner at which half of the binding sites on the other are occupied at equilibrium, for simple one-to-one binding. A low value points to higher affinity. For the compound `O=C(c1nc2cccc(O)c2[nH]1)c1cc2cccc(O)c2o1` [compound 12, (7‐Hydroxy‐1H‐benzimidazol‐2‐yl)‐(7‐hydroxybenzofuran‐2‐yl)methanon], the IC50 against K‐Ras(G12D) was 340 ± 72 µM; with NCI‐H441 (G12 V), 47.4 ± 3 µM; with A549 (G12S), 45.3 ± 1.5 µM; in the data set on HCT15 (G13D), 37.7 ± 0.4 µM; with H358 (G12 C), 37.7 ± 1.3 µM; against K‐Ras wild type protein it was 1100 ± 381 µM. In the data set with SNU‐1 (G12D), the IC50 came to 34.5 ± 2.1 µM. For the same compound, the values for the Kd on (GDP)K‐Ras4B, at K‐Ras4B and on (GTP)K‐Ras4B were 59 µM, 500 ± 100 µM and 34 µM, respectively. At K‐Ras4B (NMR titration KD ratio versus DHBP), the “fold stronger binding to K‐Ras4B than DHBP” value is on record as 18 fold. In addition, the “WT %CRTL (3 mM)” value in data set [1] was 75%.
In the case of `O=[N+]([O-])c1ccc(NN=C(c2ccc(O)cc2)c2ccc(O)cc2)c([N+](=O)[O-])c1` [7 a, 4,4′‐((2‐(2,4‐Dinitrophenyl)hydrazinylidene)methylene)diphenol], the half-inhibitory concentration (IC50) came to 236 ± 46 µM on K‐Ras(G12D); 22.8 ± 4.2 µM with NCI‐H441 (G12 V); 16.1 ± 1.5 µM in the data set on A549 (G12S); 18.9 ± 0.6 µM with HCT15 (G13D); 20.9 ± 0.8 µM in the data set on H358 (G12 C); 306 ± 49 µM against K‐Ras wild type protein. For the same compound, the IC50 with SNU‐1 (G12D) turned out to be 16.7 ± 1.2 µM. Besides, in [2], the tolerability result is given as “well tolerated”. Moreover, in data set [1], the “WT %CRTL (3 mM)” value stood at 26%.
For `Oc1ccc(C(=NOCc2ccccc2)c2ccc(O)cc2)cc1` [compound 11, Bis(4‐hydroxyphenyl)methanone‐O‐benzyl oxime], the IC50 on K‐Ras(G12D) is 431 ± 22 µM; with tAkt in SNU‐1 cells, 475 µM; in the data set on NCI‐H441 (G12 V), 62.2 ± 4.8 µM; in the data set with A549 (G12S), 54.3 ± 3.6 µM; with pAkt in SNU‐1 cells, 47.7 µM; with HCT15 (G13D), 43.9 ± 1.8 µM. The IC50 is 48.8 µM with pErk in A375 cells; 218 µM with pErk in SNU‐1 cells; 749 µM in the data set on tAkt in A375 cells; > 1000 µM with pAkt in A375 cells; 58.6 ± 0.5 µM in the data set on H358 (G12 C); 1330 ± 343 µM at K‐Ras wild type protein. Moreover, the results for the IC50 in the data set on tErk in A375 cells, with SNU‐1 (G12D) and in the data set on tErk in SNU‐1 cells were 77.2 µM, 41.7 ± 4.2 µM and > 1000 µM, respectively. Besides, the Kd was 89 µM at (GDP)K‐Ras4B and 602 µM on (GTP)K‐Ras4B. Moreover, the “stability in human plasma solution” value in data set [3] was 92%. In addition, the “stability in cell culture medium” value in data set [4] was “completely stable”. In addition, the “WT %CRTL (3 mM)” value in data set [1] is 98%.
